# High-throughput results (PubChem BioAssay)
# SR-BI HDL uptake = mouse SR-BI HDL lipid transfer inhibition. Q61009. ldlA[mSR-BI] CHO cells, DiI-HDL uptake fluorescence, 3 h. inhibition, % at 12.5 µM. hit rate 0.96% among 320,000. AID 488896;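 active = mean replicate inhibition of at least 70% and a set share of replicates each scoring 70 or more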;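 also: 0% = median of neutral control wells and 100% = median of positive control wells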
# CDK5 p35 inh = blocks human CDK5/p35 kinase activity | Q00535+Q15078 | Recombinant CDK5/p35, ADP-Glo luminescence, 60 min | inhibition, % at 10 µM | hit rate 0.01% among 330,000 | AID 488839;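 active = highest replicate inhibition of at least 50% and at least 75% of replicates reaching 50%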;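 also: plate controls were DMSO neutral control for no effect and GW8510 at 10 µM for full effect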
# SR-BI DiI-HDL act = enhances SR-BI lipid uptake from DiI-HDL; activation, % at 12.5 µM; hit rate 0.096% among 320,000; CHO ldlA[mSR-BI] cells, DiI-HDL uptake fluorescence, 3 h; 100 = double the neutral-control signal;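 active = mean replicate activation of at least 60% and every replicate at or above 60%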;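 also: 0% = median plate neutral-control signal and 100% = twice that signal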
#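 System: LDL receptor-deficient CHO ldlA cells overexpressing murine SR-BI | Timing: 3 h uptake period with compound, 37 °C | Medium: HEPES-buffered (25 mM, pH 7.4) F12 plus 0.5% BSA | Dosing: Single-point compound dose | Signal: Bottom-read fluorescence, 550/595 nm | Read-out: Retained DiI signal reflecting DiI-HDL uptake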
# dFosB act-1 = mouse delta FosB homodimer activation; purified delta FosB, TAMRA-CDK5 oligo fluorescence polarization; percent of positive-control signal above neutral wells; activation, % at 25 µM; hit rate 0.99% among 340,000;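 active = mean activation above about 17%, with every replicate also reaching it, limit read from the data, passing the limit was not always enough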
# dFosB act-2 = delta FosB (mouse) homodimer activation; shares compounds with dFosB act-1; purified delta FosB, TAMRA-CDK5 oligo fluorescence polarization; normalised: neutral wells 0, positive control 100; activation, % at 24.9 µM; 2,400 tested, under 10 active;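 active = highest replicate activation at or above 34% and every replicate reaching that threshold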;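 also: higher polarization means more probe DNA bound by delta FosB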
# Numbers without * were called inactive; · = no result given. An excerpt weighted towards active compounds, which were near 2% of everything screened.
SMILES,SR-BI HDL uptake,CDK5 p35 inh,SR-BI DiI-HDL act,dFosB act-1,dFosB act-2
Cc1ccc(NC(=O)Cn2c(=O)n(Cc3ccco3)c(=O)c3ccccc32)c(C)c1,-10.8,1.7,10.8,32.2*,1.8
Nc1nonc1-n1nnc(C(=O)N/N=C/c2ccc(Br)cc2)c1-c1ccc2c(c1)OCO2,19.8,1.1,-19.8,20.8*,3.5
COc1cccc(CN2CC(C(=O)NCCN3CCOC3=O)CCC2=O)c1 (stereo not drawn),-27.2,-4.3,27.2,-4.0,·
CCN(CC)CCNC(=O)c1ccc(NC(=O)CC(NC(=O)c2ccccc2Cl)c2ccccc2)cc1 (stereo not drawn),-3.1,0.6,3.1,-8.8,·
O=C(CC1NC(=S)NC1=O)c1ccc(Cl)cc1 (stereo not drawn),·,-0.1,·,3.0,·
CC(/C=N/NC(=O)COc1ccccc1C)=N\NC(=O)COc1ccccc1C,7.2,-1.3,-7.2,22.1*,-2.3
COCCN(Cc1cccs1)S(=O)(=O)c1ccc(-c2ccc(=O)[nH]n2)s1,-10.5,-0.8,10.5,-7.6,·
C/C(=N\NC(=O)c1ccc(CN(C)S(=O)(=O)c2ccc(C)cc2)cc1)c1ccc(OC(F)F)cc1,54.6,0.0,-54.6,26.1*,-2.0
COc1cccc(COCC(O)CN2CCC(C(N)=O)CC2)c1 (stereo not drawn),-7.0,0.9,7.0,0.3,·
O=C(CCCn1cncn1)N1CCCC(N2CCN(c3ccccc3F)CC2)C1 (stereo not drawn),-11.6,-3.7,11.6,-4.4,·
O=C(Cn1nnc(-c2ccc(F)cc2)n1)Nc1ccc2c(c1)OCCO2,-15.7,-0.8,15.7,35.9*,5.6
Cc1cccc(C)c1NC(=O)CCCn1nc(C)c2c(C)n(-c3ccccc3)nc2c1=O,40.7,1.1,-40.7,19.3*,0.7
O=C(O)/C=C/c1ccc(S(=O)(=O)Nc2ccccc2C(=O)Nc2ccc(F)cc2)cc1,-19.3,-1.5,19.3,1.4,·
C=CCOc1c(Br)cc(/C=N/NC(=O)Cc2ccc(C(F)(F)F)cc2[N+](=O)[O-])cc1OC,75.1*,·,-75.1,36.7*,-1.3
O=C(Nc1ccc(Br)cn1)c1ccc2nccnc2c1,5.1,-0.1,-5.1,43.3*,-0.1
O=C(Nc1ccc(-c2noc(CCc3ccccc3)n2)cc1)c1cccnc1,7.4,-0.2,-7.4,-5.7,·
Cc1ccc(O)c(C(=O)c2cc(C#N)c3nc4ccccc4n3c2)c1,41.2,-1.3,-41.2,24.0*,7.9
O=C(N/N=C/c1cccc(O)c1)c1ccc(COc2cccc3cccnc23)cc1,37.1,-3.3,-37.1,32.6*,0.1
Cc1ccc2nc(-c3ccc(SCC(=O)Nc4nnc(C)s4)nc3)[nH]c2c1,1.7,-1.4,-1.7,71.6*,2.4
CCOc1ccc(-c2nc(CN3CCCCC3CCn3cccn3)c(C)o2)cc1 (stereo not drawn),·,-3.1,·,-14.1,·
Cc1ccc(NC(=O)COC(=O)c2ccc(-n3nc(C)cc3C)cc2)c(F)c1,-6.1,-1.9,6.1,-9.2,·
CCOc1cc(/C=C(/C#N)c2nc3ccccc3[nH]2)ccc1Oc1ccc([N+](=O)[O-])cn1,46.6,1.0,-46.6,49.6*,6.6
N=C1C(c2nc3ccccc3s2)=C(O)CN1NC(=O)c1c[nH]c2ccccc12,4.2,-4.0,-4.2,26.7*,-2.0
CN(c1ccccc1)S(=O)(=O)c1nnc(NC(=O)COc2ccccc2F)s1,2.9,0.8,-2.9,33.4*,8.1
CCN(CC)CCN(CC(=O)Nc1c(C)cc(C)cc1C)C(=O)c1ccccc1,0.7,0.7,-0.7,4.2,·
SMILES,SR-BI HDL uptake,CDK5 p35 inh,SR-BI DiI-HDL act,dFosB act-1,dFosB act-2
CCn1c(=O)c(C(=O)Nc2ncccc2O)c(O)c2ccccc21,-6.1,-0.4,6.1,25.7*,-0.8
Nc1[nH]n(-c2ccccc2)c(=O)c1N=Nc1ccccc1[N+](=O)[O-],21.3,-0.1,-21.3,-1.1,·
CC1CN(C(=O)CCC(=O)NCc2ccccc2)c2ccccc2S1 (stereo not drawn),13.1,-1.5,-13.1,-5.5,·
O=C(COC(=O)c1cc(=O)[nH]c2ccccc12)NCc1ccc(Cl)cc1,14.5,2.3,-14.5,57.0*,4.3
CC(=O)c1cccc(Nc2nc(-c3cccnc3)cs2)c1,23.2,0.1,-23.2,-5.4,·
O=C(OCC(=O)N1CCOCC1)c1cccc(S(=O)(=O)N2CCCc3ccccc32)c1,9.9,-0.9,-9.9,0.4,·
Cc1ccc(C)c(NC(=S)NC(NC(=O)N(C)C)C(Cl)(Cl)Cl)c1 (stereo not drawn),0.8,-6.4,-0.8,-7.5,·
